Not all results are given here.
HKDC1 act = HKDC1 (human) hexokinase activation | activity change, negative = activation, % at 20 µM | recombinant HKDC1, G6PDH/diaphorase resazurin fluorescence; active compounds read low | 340,000 compounds, 0.056% hits | AID 493187;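 active means activation of 40% or more at 20 µM, a change of -40% or lower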
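Signal: coupled resazurin-to-resorufin fluorescence, Ex 525/Em 613 nm. Test system: in-house human HKDC1 enzyme, G6PDH and diaphorase coupling enzymes. Quantity: HKDC1 5 µg/mL. Timing: 90 min reaction at room temperature, dark.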
An asterisk follows results filed as active.

SMILES	HKDC1 act
Cc1cc(C)c(S(=O)(=O)/N=C2\C=C(Nc3ccc(C(=O)O)cc3)C(=O)c3ccccc32)c(C)c1	41
COC(=O)c1ccccc1NC1=C/C(=N\S(=O)(=O)c2cccs2)c2ccccc2C1=O	39
Nc1nc(Cl)c(N)c(NCC2(CO)CC(CCc3ccccc3)C2)n1 (stereo not given)	42
CN(C)c1ccc(Cc2cc3c(O)ccc(O)c3cc(Cc3ccc(N(C)C)cc3)c2=O)cc1	60
O=C(N/N=C/c1ccc(O)cc1O)/C(=C/c1ccccc1)CCO	-40*
O=C(O)c1cccc(-c2ccc(/C=c3/sc4nc5ccccc5n4c3=O)o2)c1	48
Cc1cccc(-n2c3nc(=O)[nH]c(=O)c-3cc3cc([N+](=O)[O-])ccc32)c1	42
N=C1N(/N=C/c2ccccc2)C(=Nc2ccccc2)C(=S)N1c1ccccc1	-49*
CCCC[n+]1c2ccccc2cc2ccccc21	42
Oc1ccc2ccccc2c1C=NC1CCCCC1	35
O=S(=O)(Nc1cc(Sc2ncn[nH]2)c(O)c2ccccc12)c1ccccc1	55
CC(=NNC(=S)SCc1ccccc1)c1ccccn1	-47*
O=C1C(Cl)=C(N2CCN(c3ccccc3[N+](=O)[O-])CC2)C(=O)c2ccccc21	40
Cc1cc(C)c2c(=N)c3ccccc3n(CCCCCCCCn3c4ccccc4c(=N)c4c(C)cc(C)nc43)c2n1	74
COC(=O)CCC(=O)OC1(C)C(=O)C2=CN(C3CCCC3)C(c3ccc(OC)cc3)=CC2=C(Br)C1=O (stereo not given)	38
CC1COCC(C)N1C1=C(Cl)C(=O)c2ccccc2C1=O (stereo not given)	38
O=c1c2ccccc2nc(/C=C/c2cccnc2)n1Cc1ccccc1	81
Cc1cccc2c(N=NC(=O)c3ccc(NS(=O)(=O)c4cccs4)cc3)c(O)[nH]c12	36
CCOC(=O)c1c(C)sc2c1N(C(=O)CCl)c1cc(Cl)ccc1S2	45
O=C(O)CCCN1C(=O)/C(=C\C(Cl)=C\c2ccccc2)SC1=S	44
Cc1cc(C2=NNC(=Nc3ccc(S(=O)(=O)N4CCOCC4)cc3)SC2)c(C)n1C	-73*
O=C1C=CC(=O)c2c(O)c(N3CCN(CCOCCO)CC3)c(Br)c(O)c21	46
CCCC(=O)NC1=C(Cl)C(=O)c2ccccc2C1=O	60
O=C(CN1CCCc2ccccc21)N/N=C/c1ccc(O)cc1O	-43*
Cc1ccc(SC2=C(N(C)C)C(=O)c3ccccc3C2=O)cc1	57
SMILES	HKDC1 act
CCOC(=O)C1=C(O)c2ccccc2C(=O)/C1=C\c1ccc(C)cc1	67
O=C(NNC(=O)c1cccnc1)NC1CCCCC1	-60*
COc1cc2c(cc1OC)-c1cc(NCc3ccccn3)nc(=O)n1CC2	59
O=C(O)c1ccc(NC2=C(Cl)C(=O)c3ccccc3C2=O)cc1	-131*
O=C1C(Cl)=C(NCc2cccnc2)C(=O)c2ccccc21	-45*
CCCc1nc2oc3c(NCCOCCO)ncnc3c2c2c1COC(C)(C)C2	39
CC(C)c1nc2oc3c(NCCO)ncnc3c2c2c1COC(C)(C)C2	46
COC1=CC(=O)C(OC)=C(OC)C1=O	76
CC[n+]1c(/C=C2\Sc3ccccc3N2C)ccc2cccc(C)c21	-40*
COc1ccc(S(=O)(=O)Nc2cc(SCC(=O)O)c(O)c3ccccc23)cc1	57
O=S(=O)(Nc1ccc(O)c2ccccc12)c1cccs1	51
Cn1c2ccccc2c2ccc3c(c21)C(=O)C=CC3=O	37
CN(C)c1ccc(C=c2c3ccccc3n3c2cc(-c2ccccc2)[n+]3C)cc1	37
CC(C)c1nc2oc3c(=O)[nH]cnc3c2c2c1COC(C)(C)C2	36
O=C(NCCC(=O)N1CCCC(C(F)(F)F)C1)c1ccc(Br)cc1 (stereo not given)	36
COc1cc(N=c2ssnc2Cl)cc(OC)c1OC	-100*
COc1cc(/C=C2\SC(=Nc3ccc(Cl)c(C(=O)O)c3)NC2=O)c(Br)c(Br)c1O	40
O=C(/C=C/Sc1ccccc1)c1ccccc1	36
CCOC(=O)C(C(=O)OCC)c1cc(Br)c2noc3c2c1C(=O)c1ccccc1-3	54
COc1ccc(CN2C(=O)c3cccnc3C2O)cc1 (stereo not given)	41
O=C(O)c1ccc(N2C(=O)/C(=C/c3ccc(-c4ccc([N+](=O)[O-])cc4)o3)C=C2c2ccccc2)cc1	43
O=S(=O)(NC1c2cccc3cccc(c23)C1N1CCN(CCO)CC1)c1ccccc1 (stereo not given)	-66*
O=c1cc(O)sc2ccccc12	43
COc1ccc(CN2C=C3C(=O)C(C)(OC(=O)C4CCCC4)C(=O)C=C3C=C2c2ccsc2)cc1 (stereo not given)	35
